High-throughput results from PubChem BioAssay.
An excerpt weighted towards active compounds, which were near 2.1% of everything screened.
TDP2 absorb: human TDP2 enzyme inhibitors, primary screen, biochemical, epi absorbance, recombinant enzyme | AID 720702, 2013 | hit rate 0.34% among 370,000 | inhibition, % at 12.8 µM | T5PNP hydrolysis, p-nitrophenol absorbance 415 nm;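 active means inhibition above the mean of all tested compounds plus 3 SD, set per campaign, cut at about 25% in these data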;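 further: 0% = DMSO with enzyme and 100% = buffer with substrate but no TDP2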
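Material: recombinant human TDP2; quantity: TDP2 enzyme at 120 nM final; medium: Tris-HCl pH 7.5 with MgCl2; compound: single concentration, 12.8 µM nominal, with 1% DMSO; incubation: 2 h enzyme incubation at 37 °C; signal: epi absorbance; measure: percent inhibition; benchmarks: high control without enzyme, low control DMSO plus TDP2; repeats: singlicate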
PP1 counter: PP1-alpha phosphatase inhibitors, primary screen, counter-screen for PP5 inhibitor project, biochemical, fluorescence, OMFP substrate, single point. Serine/threonine-protein phosphatase PP1-alpha catalytic subunit (Homo sapiens), P62136. purified PP1alpha. inhibition, % at 6.7 µM. hit rate 0.9% among 320,000;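 active means inhibition above the mean inhibition of all tested compounds plus 3 SD, computed separately for each screening campaign, cut at about 15% in these data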
Apaf1 inhib: inhibitors of human Apaf-1 apoptosome, primary screen, biochemical, DEVD-Rh110 fluorescence, uHTS; reconstituted apoptosome caspase-3 activity; inhibition, % at 20 µM; hit rate 0.71% among 330,000; Apoptotic protease-activating factor 1 (Homo sapiens), O14727; active means inhibition of at least 40% at 20 µM;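 further: plate controls were DMSO wells for no effect and DEVD-CHO caspase inhibitor wells for full effect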
Target sequence (O14727 whole entry, looked up): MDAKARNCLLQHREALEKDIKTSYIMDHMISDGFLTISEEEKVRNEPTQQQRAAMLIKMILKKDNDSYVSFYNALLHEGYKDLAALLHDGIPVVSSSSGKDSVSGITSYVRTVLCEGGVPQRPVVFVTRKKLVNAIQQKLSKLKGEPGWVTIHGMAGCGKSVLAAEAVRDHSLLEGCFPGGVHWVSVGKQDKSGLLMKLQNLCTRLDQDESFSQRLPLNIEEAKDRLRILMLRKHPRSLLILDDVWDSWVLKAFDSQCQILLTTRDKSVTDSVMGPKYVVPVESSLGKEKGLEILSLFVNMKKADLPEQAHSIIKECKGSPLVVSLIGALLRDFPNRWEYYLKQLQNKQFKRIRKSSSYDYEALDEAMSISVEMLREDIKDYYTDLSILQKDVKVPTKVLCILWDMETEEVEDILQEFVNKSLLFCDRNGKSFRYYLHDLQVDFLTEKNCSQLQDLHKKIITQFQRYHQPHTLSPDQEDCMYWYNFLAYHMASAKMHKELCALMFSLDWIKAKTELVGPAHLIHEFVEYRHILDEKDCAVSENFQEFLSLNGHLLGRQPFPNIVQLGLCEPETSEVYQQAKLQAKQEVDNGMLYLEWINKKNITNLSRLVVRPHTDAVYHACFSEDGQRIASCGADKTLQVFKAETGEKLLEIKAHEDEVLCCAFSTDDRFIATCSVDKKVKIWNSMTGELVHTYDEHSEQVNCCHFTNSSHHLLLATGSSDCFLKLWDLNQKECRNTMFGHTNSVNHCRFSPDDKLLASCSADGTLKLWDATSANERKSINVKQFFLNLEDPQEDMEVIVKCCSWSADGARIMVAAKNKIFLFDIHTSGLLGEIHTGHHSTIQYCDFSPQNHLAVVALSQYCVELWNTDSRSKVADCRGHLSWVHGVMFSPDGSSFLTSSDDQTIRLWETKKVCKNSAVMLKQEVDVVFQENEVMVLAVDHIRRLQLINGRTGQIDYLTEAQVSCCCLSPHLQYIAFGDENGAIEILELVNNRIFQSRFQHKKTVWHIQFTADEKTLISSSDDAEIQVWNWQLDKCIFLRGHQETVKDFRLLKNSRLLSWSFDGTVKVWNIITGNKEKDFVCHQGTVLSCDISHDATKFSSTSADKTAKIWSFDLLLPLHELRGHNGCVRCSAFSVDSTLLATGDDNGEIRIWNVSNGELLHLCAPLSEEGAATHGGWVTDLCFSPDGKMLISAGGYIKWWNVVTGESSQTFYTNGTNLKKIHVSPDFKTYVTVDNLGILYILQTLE
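System – cell-free apoptosome with Apaf-1, procaspase-3 and caspase-9 · Buffer or medium – pH 7.5 Hepes buffer with CHAPS, BSA, DTT · Also added – cytochrome c with DEVD-Rh110 · Times – 30 min compound preincubation, 50 min activation, room temperature · Technique – Rh110 fluorescence intensity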
GSTO1 inh: inhibitors of recombinant GSTO1, primary screen, counter-screen for RBBP9 inhibitor project, biochemical, fluorescence polarization; Glutathione S-transferase omega-1 (Homo sapiens), P78417; activity-based probe fluorescence polarization; inhibition, % at 5.96 µM; hit rate 1.1% among 300,000; AID 1974, 2009;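 active means inhibition above the campaign mean inhibition plus 3 SD, cut at about 35% in these data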;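 further: 0% = GSTO1-1 with DMSO and 100% = wells lacking GSTO1-1 enzyme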
PP5 inh: PP5 phosphatase inhibitors, primary screen, biochemical, fluorescence. Serine/threonine-protein phosphatase 5 (Homo sapiens), P53041. purified PP5c, OMFP substrate fluorescence. inhibition, % at 6.7 µM. hit rate 0.18% among 320,000. AID 1987, 2009;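 active means inhibition above the campaign's mean inhibition across all tested compounds plus 3 SD, cut at about 9.5% in these data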;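 further: 0% = DMSO only and 100% = 100 µM cantharidin control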
PP1 confirm: PP1 phosphatase inhibitors, confirmation, biochemical, fluorescence, OMFP substrate, triplicate. purified PP1alpha. inhibition, % at 6.7 µM. shares compounds with PP1 counter. hit rate 52% among 1,900;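 active means mean PP1 inhibition above a set limit taken from the earlier primary screen, cut at about 15% in these data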
PP5 inh counter: PP5 phosphatase inhibition by PP1 hits, confirmation, counter-screen for PP1 inhibitor project, biochemical, fluorescence, triplicate; AID 2360, 2010; inhibition, % at 6.7 µM; purified PP5c, OMFP fluorescence; hit rate 4% among 1,900; shares compounds with PP1 counter;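 active means mean PP5 inhibition over triplicate wells above about 9.5% taken from the earlier PP1 screen, limit read from the data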
Numbers without * were called inactive; . = not tested or not shown.

SMILES | TDP2 absorb | PP1 counter | Apaf1 inhib | GSTO1 inh | PP5 inh | PP1 confirm | PP5 inh counter
COc1ccc(Sc2nc(-c3ccccn3)ncc2OC)cc1 | -2.5 | 57.0* | 5.1 | 5.2 | 6.2 | 55.9* | -0.6
COc1cc(NC(=O)Cc2c(C(=O)O)[nH]c3ccccc23)cc(OC)c1OC | 5.9 | 17.9* | -11.7 | -6.1 | 0.0 | 1.8 | -1.5
COc1cc(C2c3c(c(C)c(C)oc3=O)Oc3c(C)c(C)oc(=O)c32)ccc1OS(=O)(=O)c1ccc(C)cc1 | 2.6 | 21.3* | 5.0 | . | -1.4 | 26.0* | -2.6
O=C(Nc1ccc(S(=O)(=O)Nc2ncccn2)cc1)c1ccccc1Cl | 10.3 | 1.1 | -6.7 | 1.0 | 1.5 | . | .
O=C(NC1CCCC1)c1nc2c(nnn2Cc2cccc(Cl)c2)c(=O)[nH]1 | 1.4 | 20.6* | -2.4 | -1.3 | -2.2 | 9.1 | -2.4
COc1ccc(S(=O)(=O)Nc2cccc(SC)c2)cc1C(=O)N1CCOCC1 | -10.4 | 1.1 | 8.0 | 5.0 | 0.1 | . | .
CCOc1ccc(N=Cc2c(C)[nH]n(-c3nc4ccccc4[nH]3)c2=O)cc1 | 1.9 | 22.9* | 0.2 | 2.0 | 1.8 | 13.6 | 0.9
Cc1ccc(C)c(N2CCN(C(=O)c3ccc(Cn4c(=S)[nH]c5ccc(N6CCOCC6)cc5c4=O)cc3)CC2)c1 | -8.1 | 30.4* | 6.5 | 3.1 | 2.7 | 13.1 | -1.6
CCCCNc1cccc2c1S(=O)(=O)N[C@H](C)CO2 | 13.0 | . | . | . | . | . | .
CCOC(=O)N1CCC(c2cc(=O)n3[nH]c(C)c(-c4ccc(F)cc4)c3n2)CC1 | -3.1 | 19.5* | 15.0 | 1.9 | 2.6 | 13.0 | -1.2
CCOc1ccc(-n2c(SCC(=O)Nc3ccccc3CC)nc3n[nH]c(C)c3c2=N)cc1 | -3.5 | 0.2 | 8.5 | 7.8 | 0.8 | . | .
COc1ccc(OC)c(S(=O)(=O)N2CCCC(c3noc(-c4ccc(C)cc4)n3)C2)c1 (centres undefined) | 2.7 | . | . | . | . | . | .
Cc1nn(-c2ccccc2)c(Cl)c1/C=N/Nc1ccc(S(=O)(=O)Nc2ccccc2C(=O)O)cc1[N+](=O)[O-] | 3.0 | 19.9* | 16.1 | 3.9 | 3.3 | 10.6 | -1.7
O=C(CC1CCCC1)N[C@@H](Cc1cccnc1)C(=O)N1CCC[C@H]1C(=O)NCCc1ccccc1Cl | 2.0 | . | . | . | . | . | .
CCOC(=O)Cc1cc(=O)n2[nH]c(-c3ccccc3)c(-c3ccccc3)c2n1 | -10.9 | 39.1* | -30.2 | 2.5 | 4.3 | 40.5* | -1.1
COc1ccc(-c2c[n+]3c4n2CCCCC4=C(c2ccccc2)C3)cc1 | -7.2 | 18.3* | 0.0 | 6.3 | 0.4 | -9.1 | -2.8
CCC1CCCCN1S(=O)(=O)c1ccc(C(=O)Nc2nnc(-c3cccs3)o2)cc1 (centres undefined) | . | 40.6* | 13.2 | -18.0 | 2.9 | 33.1* | 1.9
CCOC(=O)c1c(NC(=O)/C=C\C(=O)O)sc(C)c1-c1ccccc1 | 14.1 | 3.0 | 6.6 | -21.3 | -2.1 | . | .
Cc1onc(-c2ccccc2)c1C(=O)NC(=S)NNC(=O)c1cc(-c2ccc(F)cc2)n[nH]1 | -7.2 | 28.6* | 3.4 | -17.1 | 1.8 | 22.2* | -1.1
Oc1ccccc1C1Nc2cccc3cccc(c23)N1 | 2.2 | 3.0 | 7.0 | 19.1 | 1.8 | . | .
C[C@@H]1[C@@H](O)C[C@@]2(C[C@H](O)c3cc(Cl)cc(Cl)c3O2)O[C@H]1c1ccccc1Cl | -12.7 | . | . | . | . | . | .
O=C(N/N=C/c1ccc([N+](=O)[O-])o1)C1CCCC1 | -0.6 | -4.4 | 1.6 | 19.4 | 3.2 | . | .
Cc1cc(N2C(=O)C(O)=C(C(=O)c3ccco3)C2c2ccc(Cl)cc2)no1 (centres undefined) | 3.9 | 19.7* | -5.0 | -7.1 | 0.6 | 17.4* | -0.5
Cc1ccc2nc(N3C(=O)C(O)=C(C(=O)c4ccco4)C3c3ccc(C)o3)sc2c1 (centres undefined) | 15.4 | 25.6* | 7.2 | -4.3 | 2.2 | 24.9* | -0.4
CCCN1CCCCC(NC(=O)OC(C)(C)C)C1=O (centres undefined) | 12.0 | . | . | . | . | . | .
